Only some compounds are listed: those with a hit (about 1.6% of all), similar ones and a draw of the others.
S1P2 blocker: blocks the human S1P2 receptor; 97,000 compounds, 0.21% hits; AID 736; cell-based S1P2 antagonist assay, inhibition at 5 uM; inhibition, % at 5 µM; O95136; in the data active = inhibition above about 45%;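 also: CRE beta-lactamase reporter cells expressing human S1P2 stimulated with S1P; 0% = agonist at EC80 alone and 100% = agonist plus reference antagonist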
GALR2 blocker: GALR2 (human) receptor antagonism; O43603; GALR2-expressing cells, antagonist mode; inhibition, % at 4 µM; 140,000 compounds, 0.39% hits; AID 828; in the data active = inhibition above about 27%;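 also: cells stimulated with galanin 1-16 at roughly its EC80; 0% = agonist challenge control and 100% = basal control without agonist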
Target sequence (O43603 whole entry, looked up): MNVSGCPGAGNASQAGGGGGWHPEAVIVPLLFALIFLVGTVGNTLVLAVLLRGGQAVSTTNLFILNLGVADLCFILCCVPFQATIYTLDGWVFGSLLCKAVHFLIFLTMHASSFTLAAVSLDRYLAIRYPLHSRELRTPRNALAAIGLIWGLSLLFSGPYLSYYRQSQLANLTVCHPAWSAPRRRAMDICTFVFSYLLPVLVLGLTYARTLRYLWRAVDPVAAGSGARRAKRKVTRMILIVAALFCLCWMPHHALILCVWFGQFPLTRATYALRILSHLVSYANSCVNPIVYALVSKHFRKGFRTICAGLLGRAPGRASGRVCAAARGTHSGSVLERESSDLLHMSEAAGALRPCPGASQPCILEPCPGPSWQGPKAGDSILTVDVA
Rev-RRE block: HIV Rev-RRE protein-RNA interaction inhibition. 97,000 compounds, 0.79% hits. Rev peptide-RRE RNA binding, FRET. P05866. inhibition, % at 8 µM;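 active = inhibition above the screen-wide mean plus 3 SD, cut at about 35% in these data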;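 also: 0% = median DMSO wells and 100% = median Neomycin B control wells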
Target sequence (P05866 whole entry, looked up): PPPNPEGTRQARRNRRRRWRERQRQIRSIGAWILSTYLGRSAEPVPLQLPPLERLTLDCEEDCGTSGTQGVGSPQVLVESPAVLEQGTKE
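Test system – labelled RRE RNA duplex and labelled Rev peptide · Reagent – labelled Rev peptide · Doses – one concentration, 8 µM nominal · Incubation – 5 + 15 min at 25 °C · Signal – FRET fluorescence readout · Read-out basis – % inhibition of FRET ratio versus controls · Control set – DMSO wells as 0% and neomycin B wells as 100% inhibition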
S1P2 agonist: S1P2 (human) receptor agonism. activation, % at 4.5 µM. O95136. AID 729. S1P2-expressing cell line, agonist reporter read-out. 97,000 compounds, 0.46% hits; in the data active = activation above about 16%;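 also: 0% = vehicle low control and 100% = maximal reference agonist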
GALR2 agonist: GALR2 (human) receptor agonism; GALR2-expressing cells, agonist activation read-out; activation, % (test concentration not listed); 140,000 compounds, 0.48% hits; in the data active = activation above about 5%, passing the limit was not always enough;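 also: 0% = vehicle buffer wells and 100% = reference agonist at full effect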
* marks the source's active call; other numbers are inactive results; i = inactive; . = not tested or not shown; [ ] = dose if it differs, or a comment.

SMILES | S1P2 blocker | GALR2 blocker | Rev-RRE block | S1P2 agonist | GALR2 agonist
COc1ccc(CC(=O)NCc2nnc(SCc3ccc(C)cc3)n2C)cc1 | . | -4 | . | . | 0
C(=C\c1ccccc1)/CSc1nnc(-c2ccccc2)n1Cc1ccco1 | -10 | -3 | 12 | 53* | -2
CCOc1ccc(Br)cc1S(=O)(=O)Nc1ccc(C(=O)Nc2ccc(C)cc2)cc1 | . | 6 | . | . | -2
COc1ccc(OC)c(/C=c2\sc3nc(-c4cccs4)nn3c2=O)c1 | -8 | 1 | 57* | -3 | -3
O=C(Nc1c2ccccc2nc2ccccc12)C(Cl)(Cl)Cl | -24 | -11 | 5 | 18* | 10
COc1ccc(-c2cc(C(=O)Nc3c(Cl)cc(Cl)cc3Cl)c3ccccc3n2)cc1OC | . | 0 | . | . | 4.9*
O=C(Nc1ccc(N2CCCC2)cc1)c1cccc(F)c1 | -2 | 3 | 3 | -5 | -1
CCOC(=O)c1ccc(NC(=O)Nc2ccc(F)cc2)cc1 | 19 | -6 | 16 | 22* | 0
O=C(Nc1ccc2c(c1)OCCO2)C1CCN(C(=O)c2ccc(Br)cc2)CC1 | 0 | 2 | 8 | 0 | -2
COc1ccc(C2C(C(C)=O)=C(O)C(=O)N2c2cccnc2)cc1OC (stereo unspecified) | 0 | -6 | 8 | -1 | -1
COC(=O)c1ccc2c(c1)C(C)(C)C(/C=C/c1ccc(OC)c(OC)c1OC)=[N+]2C | 48* | -7 | 31 | -10 | 0
CCCCn1c(=NC(=O)c2cccnc2)c(C#N)cc2c(=O)n3cccc(C)c3nc21 | -27 | -18 | 49* | 2 | 3
OCCCNC(=S)Nc1ccc2nc(-c3ccccn3)c(-c3ccccn3)nc2c1 | 6 | 3 | 36* | -5 | -3
COc1cc2cc(/C=C/C(=O)c3ccco3)c(Cl)nc2cc1OC | -18 | 5 | 79*[fluorescence artefact?] | 1 | -2
COc1ccc2c(c1)c1ncn(Cc3ccco3)c(=O)c1n2C | -60 | -9 | 4 | 19* | 1
CCOc1ccc(N=C2NC(=O)S/C2=C\c2ccc(N(C)C)cc2)cc1 | 14 | 18 | 118*[fluorescence artefact?] | -7 | -4
O=c1oc2ccccc2cc1-c1nnc(NCc2ccco2)s1 | 19 | 3 | 44* | -6 | 0
COc1ccc2nc(Nc3ccc4c(c3)OCO4)sc2c1 | 2 | 7 | 2 | -9 | -1
COCC(C)NCC(=O)NC(C)CCc1ccccc1 (stereo unspecified) | . | -7 | . | . | 0
COCCCn1c(=NC(=O)c2ccncc2)c(C#N)cc2c(=O)n3cccc(C)c3nc21 | . | -13 | . | . | 5.6*
O=C(OCc1cc(=O)n2cc(Br)ccc2n1)c1ccc(Cl)c(S(=O)(=O)NCc2ccccc2)c1 | . | 8 | . | . | 0
CC(C)OC(=O)c1cc2ccccc2[nH]1 | -23 | 0 | 1 | -5 | -2
C=CCSc1cc(C)nc2c(-c3ccc(Cl)cc3)c(C)nn12 | -35 | -9 | 7 | 23* | 0
COc1cc2c(C)nc(C)c(C#N)c2cc1OC | -37 | 2 | -1 | 21* | 1
COC(=O)[C@H]1CCCN1C(=O)Nc1cccc(Oc2c(F)c(F)c(F)c(F)c2F)c1 | 2 | 8 | 3 | -4 | 14*
SMILES | S1P2 blocker | GALR2 blocker | Rev-RRE block | S1P2 agonist | GALR2 agonist
Cc1ccc(C)c(N(CC(=O)N/N=C/c2ccc(-c3ccc([N+](=O)[O-])cc3)o2)S(=O)(=O)c2ccccc2)c1 | 67* | 14 | 33 | -15 | -4
CCOC(=O)C1=C(c2ccccc2)ON(C)C1c1ccccc1 (stereo unspecified) | . | 20 | . | . | -1
CC1=CC2=NC(=O)/C(=C\c3cccn3CCOc3cc(C)ccc3C)C(=N)N2O1 | . | 0 | . | . | 1
CCOc1cc(-c2cc(-c3ccc(C)cc3)nc(N)c2C#N)ccc1O | -4 | -11 | 39* | 1 | 0
O=C(Nc1ccc2cn[nH]c2c1)c1ccc(Cl)c(S(=O)(=O)N2CCOCC2)c1 | . | 7 | . | . | -1
CC1CCCCN1c1cc(C#N)c(C#N)cc1[N+](=O)[O-] (stereo unspecified) | 1 | -7 | -2 | -6 | 0
COc1ccc(-n2c(SCC(=O)N3CCc4ccccc43)nnc2-c2c[nH]c3ccccc23)cc1 | . | 9 | . | . | 1
CCCn1c(=N)c(C#N)cc2c(=O)n3ccccc3nc21 | . | 8 | . | . | 0
CCNC(=O)COc1cccc(C(=O)NCc2ccccc2)c1 | . | 2 | . | . | -1
COc1ccc(OCC(=O)N/N=C(/C)Cc2ccccc2)cc1 | . | 4 | . | . | -2
COc1cc2c(cc1OC)C1=C(C#N)CC/C(=N\S(=O)(=O)c3cccc(Cl)c3)N1CC2 | -41 | 5 | 1 | 49* | 0
CCCC(c1nnnn1C1CCCC1)N1CCN(c2ccccc2F)CC1 (stereo unspecified) | -1 | -8 | 7 | -3 | -1
COc1ccccc1NS(=O)(=O)c1cc([N+](=O)[O-])ccc1N/N=C/c1c(C)[nH]c2ccccc12 | 69* | 9 | 66*[fluorescence artefact?] | -15 | -5
Cc1ccccc1N(C(=O)Cc1c[nH]c2ccccc12)C(C(=O)NC1CCCCC1)c1ccco1 (stereo unspecified) | . | 17 | . | . | 6.1*
O=C(/C=C/c1ccccc1)c1cc(Br)ccc(=O)c1O | 14 | 4 | 46* | 0 | -3
O=C1c2cc([N+](=O)[O-])cc3cc([N+](=O)[O-])cc(c23)C(=O)N1c1ccccn1 | . | 20 | . | . | -1
CCN1C(=O)/C(=C/c2ccc(N3CCCC3)cc2)NC1=S | . | 13 | . | . | -1
CCc1ccc(C(=O)CN2C(=O)NC(C)(CCc3ccccc3)C2=O)cc1 (stereo unspecified) | . | 3 | . | . | -1
N#C/C(=C/c1ccc(N2CCCCCC2)o1)c1cccc(F)c1 | 50* | 11 | 105*[fluorescence artefact?] | -4 | -2
C=CCn1c(C)c(C(C)=O)c(N2CCN(c3ccccc3)CC2)nc1=S | 4 | 3 | 82*[fluorescence artefact?] | -14 | -2
Cc1cc(N2C(=O)C(O)=C(C(=O)c3ccco3)C2c2ccc(O)cc2)no1 (stereo unspecified) | 7 | 13 | 6 | -3 | -3
CCCN1CNC(=S)N(CC2CCCO2)C1 (stereo unspecified) | . | -5 | . | . | -1
N#C/C(=C\c1cc([N+](=O)[O-])c(N2CCOCC2)cc1N1CCOCC1)c1nc2ccccc2[nH]1 | -13 | -12 | 7 | 7 | 1
CS(=O)(=O)c1ccc2nc(NC(=O)Nc3cccc(Cl)c3)sc2c1 | 47* | 4 | 23 | -10 | 0
O=C(N/N=C/c1ccc(N2CCCCC2)o1)c1ccccc1 | . | 25 | . | . | -1
SMILES | S1P2 blocker | GALR2 blocker | Rev-RRE block | S1P2 agonist | GALR2 agonist
COC(=O)c1ccc2nc(C)c(C)nc2c1 | -1 | -9 | 5 | -5 | -2
COc1ccc(NC(=S)NCCCN2CCN(C3CCCCC3)CC2)cc1 | . | 3 | . | . | -1
CC(=Nc1cccc(O)c1)c1sc2ccccc2c1O | -6 | -4 | 48* | 1 | -1
Cc1cccn2c(=O)c(/C=C(\C#N)C(=O)NC3CCS(=O)(=O)C3)c(N3CCC(C(N)=O)CC3)nc12 (stereo unspecified) | . | -4 | . | . | 6.3*
CCOc1ccc(NC(=O)C(=O)N/N=C\c2ccc(CNS(=O)(=O)c3ccccc3)o2)cc1 | . | 11 | . | . | 5.7*
Cc1cc2nn(-c3cccc4ccccc34)nc2cc1N | 11 | 15 | 1 | 4 | 3
